ChEMBL document CHEMBL1131420 (J Med Chem, 1998)
pIC50, pKi: −log10 of the molar value.

Legend:
[1] = biological target: T1, Sodium-dependent dopamine transporter (Rattus norvegicus, UniProt P23977); assay: Inhibitory activity determined for [3H]DA (Dopamine transporter) uptake by striated synaptosomes; assay type: subcellular, Brain
[2] = biological target: T1, Sodium-dependent dopamine transporter; assay: Binding affinity of compound on dopamine transporters of rat striated membranes using [3H]- mazindol.; assay type: cell membranes, Membrane
Procedure, shortened: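 Striatal membrane homogenate was added to tubes holding drug and about 4 nM [3H]mazindol in Krebs-Ringer-HEPES (pH 7.4). Incubation was 1 h at 4 °C, followed by filtration. […] Values are the mean of 2–3 experiments.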

[3] = biological target: T1, Sodium-dependent dopamine transporter; assay: Binding affinity for [3H]DA (Dopamine transporter) uptake by striated synaptosomes; assay type: subcellular, Brain
Procedure, shortened: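 Striatal synaptosomes in Krebs-Ringer-HEPES (125 mM NaCl, 4.8 mM KCl, 1.2 mM MgSO4, 25 mM HEPES, pH 7.4). After 30 min drug preincubation, [3H]DA was added at about 5 nM. Uptake lasted 5 min and ended by rapid filtration. […] Ki was derived by Cheng–Prusoff with Kd 57 nM. Values are the mean of 2–3 experiments.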

[4] = biological target: T1, Sodium-dependent dopamine transporter; assay: (§1) Inhibitory activity on dopamine transporters of rat striated membranes using [3H]- mazindol.
Procedure, shortened: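 Striatal membrane homogenate was added to tubes holding drug and about 4 nM [3H]mazindol in Krebs-Ringer-HEPES (pH 7.4). Incubation was 1 h at 4 °C, followed by filtration.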

[5] = biological target: Monoamine transporters; serotonin & dopamine (Rattus norvegicus) (UniProt P31652+P23977); assay: Ratio of Ki value for 5-HT to that of DA.; assay type: protein assay
Sequence of Monoamine transporters; serotonin & dopamine (Rattus norvegicus) (P23977 whole entry, looked up): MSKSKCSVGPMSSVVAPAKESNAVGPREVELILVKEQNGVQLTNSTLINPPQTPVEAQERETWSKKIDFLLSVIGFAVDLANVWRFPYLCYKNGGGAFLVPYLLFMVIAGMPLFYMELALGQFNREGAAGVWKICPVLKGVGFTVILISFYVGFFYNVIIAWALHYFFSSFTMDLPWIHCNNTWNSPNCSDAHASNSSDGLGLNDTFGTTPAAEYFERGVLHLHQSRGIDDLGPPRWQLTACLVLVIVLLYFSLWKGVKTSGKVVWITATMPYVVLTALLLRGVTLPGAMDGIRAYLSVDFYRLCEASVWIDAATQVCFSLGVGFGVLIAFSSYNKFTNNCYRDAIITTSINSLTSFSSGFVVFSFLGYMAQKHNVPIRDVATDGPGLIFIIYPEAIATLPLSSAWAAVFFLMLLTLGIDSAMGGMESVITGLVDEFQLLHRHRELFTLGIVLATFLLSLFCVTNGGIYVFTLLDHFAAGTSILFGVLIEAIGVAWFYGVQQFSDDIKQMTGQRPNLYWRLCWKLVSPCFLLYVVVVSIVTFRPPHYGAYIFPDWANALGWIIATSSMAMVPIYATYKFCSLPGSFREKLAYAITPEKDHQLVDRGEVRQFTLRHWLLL
Sequence of Monoamine transporters; serotonin & dopamine (Rattus norvegicus) (P31652 whole entry, looked up): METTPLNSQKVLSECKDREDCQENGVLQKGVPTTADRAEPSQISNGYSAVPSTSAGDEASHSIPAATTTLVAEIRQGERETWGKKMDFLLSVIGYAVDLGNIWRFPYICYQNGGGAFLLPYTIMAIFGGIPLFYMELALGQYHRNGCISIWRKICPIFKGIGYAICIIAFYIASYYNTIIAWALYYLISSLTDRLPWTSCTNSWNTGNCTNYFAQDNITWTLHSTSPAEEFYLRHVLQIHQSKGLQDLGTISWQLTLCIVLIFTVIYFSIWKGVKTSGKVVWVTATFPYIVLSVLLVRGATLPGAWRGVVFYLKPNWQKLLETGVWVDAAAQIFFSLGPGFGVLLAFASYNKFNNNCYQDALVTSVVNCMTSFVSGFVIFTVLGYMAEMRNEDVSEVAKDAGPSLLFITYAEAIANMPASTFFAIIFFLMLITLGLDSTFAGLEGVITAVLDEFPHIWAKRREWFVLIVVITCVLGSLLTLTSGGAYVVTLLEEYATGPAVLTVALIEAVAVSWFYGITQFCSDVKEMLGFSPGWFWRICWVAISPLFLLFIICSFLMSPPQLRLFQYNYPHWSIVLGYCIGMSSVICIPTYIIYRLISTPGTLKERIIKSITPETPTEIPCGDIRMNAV

[6] = biological target: T2, Sodium-dependent serotonin transporter (Rattus norvegicus, UniProt P31652); assay: Binding affinity for Serotonin transporter was determined by [3H]5-HT (serotonin) uptake by striated synaptosomes; assay type: subcellular, Brain
T2 sequence (P31652 whole entry): as the sequence (P31652 whole entry, looked up) above

[7] = biological target: T2, Sodium-dependent serotonin transporter; assay: Inhibitory activity against Serotonin transporter was determined for [3H]5-HT (serotonin) uptake by striated synaptosomes; assay type: subcellular, Brain
[8] = biological target: T1, Sodium-dependent dopamine transporter; assay: Inhibitory activity on dopamine transporter of rat striated membranes using [3H]- mazindol.
[9] = biological target: T1, Sodium-dependent dopamine transporter; assay: as §1; remark: listed apart in the source

T1 sequence (P23977 whole entry): as the sequence (P23977 whole entry, looked up) above

Structure (SMILES) | pIC50 [1] | pKi [2] | pKi [3] | pIC50 [4] | Uptake ratio [5] | pKi [6] | pIC50 [7] | pIC50 [8] | pIC50 [9]
COC(=O)[C@H]1C(c2ccccc2)C[C@H]2CCC1N2C (stereo not given in full) | 7.24 | 7.05 | 7.27 | 6.79 | – | – | – | – | –
CN1C2CC[C@@H]1C[C@@H](c1ccc(F)cc1)[C@H]2c1ccccc1 | 8.31 | 8.22 | 8.34 | 7.94 | 26.6 | 6.91 | 6.87 | – | –
CCCC[C@H]1C2CC[C@H](C[C@H]1c1ccc(C)cc1)N2C | 7.96 | 7.94 | 8.00 | 7.67 | 5.1 | 7.29 | 7.25 | – | –
CN1C2CC[C@@H]1CC(c1ccccc1)[C@@H]2c1ccccc1 (stereo not given in full) [listing 1 of 2 here] | 7.51 | 7.30 | 7.54 | 7.02 | – | 5.96 | 5.92 | – | –
Cc1ccc(C2C[C@H]3CCC([C@H]2c2ccccc2)N3C)cc1 (stereo not given in full) | 8.51 | 8.59 | 8.54 | 8.30 | 25.7 | 7.13 | 7.09 | – | –
CN1C2CC[C@@H]1C[C@@H](c1ccccc1)[C@H]2c1ccccc1 | 7.90 | 7.86 | 7.93 | 7.58 | 64.3 | 6.12 | 6.08 | – | –
CCC[C@H]1C(c2ccccc2)C[C@H]2CCC1N2C (stereo not given in full) | 8.13 | 7.91 | 8.16 | 7.64 | 12.6 | 7.06 | 7.02 | – | –
Cc1ccc([C@@H]2C[C@H]3CCC([C@@H]2c2ccccc2)N3C)cc1 | 8.35 | 8.54 | 8.38 | 8.26 | 68.9 | 6.54 | 6.50 | – | –
CCC[C@H]1C2CC[C@H](C[C@H]1c1ccccc1)N2C | 7.49 | 7.13 | 7.52 | 6.85 | 12.9 | 6.41 | 6.37 | – | –
CCC[C@H]1C2CC[C@H](C[C@H]1c1ccc(F)cc1)N2C | 7.88 | 7.68 | 7.92 | 7.43 | 8.2 | 7.00 | 6.96 | – | –
CCCC[C@H]1C(c2ccc(C)cc2)C[C@H]2CCC1N2C (stereo not given in full) | 8.85 | 8.74 | 8.88 | 8.46 | 11.5 | 7.82 | 7.78 | – | –
CN1C2CC[C@@H]1CC(c1ccccc1)[C@@H]2c1ccccc1 (stereo not given in full) [listing 2 of 2 here] | – | – | – | – | 38.1 | – | – | – | –
COC(=O)[C@@H]1C2CC[C@H](C[C@@H]1c1ccc(C)cc1)N2C | 8.13 | 8.24 | 8.16 | – | – | – | – | 7.98 | –
CN1C2CC[C@@H]1CC(c1ccccc1)[C@@H]2c1ccccc1 (mixture of isomers) | – | – | – | – | – | – | – | – | 7.55
CCC[C@H]1C(c2ccc(F)cc2)C[C@H]2CCC1N2C (stereo not given in full) | 8.67 | 8.28 | 8.70 | 8.00 | 10.9 | 7.66 | 7.63 | – | –
CCC[C@H]1C2CC[C@H](C[C@H]1c1ccc(C)cc1)N2C | 7.89 | 8.05 | 7.93 | 7.74 | 4.25 | 7.30 | 7.26 | – | –
CCC[C@H]1C(c2ccc(C)cc2)C[C@H]2CCC1N2C (stereo not given in full) | 8.92 | 8.80 | 8.96 | 8.53 | 9.35 | 7.99 | 7.95 | – | –
